According to ChEMBL document CHEMBL1140884, “Oligodeoxyribonucleotide-based antagonists for Toll-like receptors 7 and 9” (2009):
The source made the active and inactive calls. The rule behind the calls is not given here.

Tests used:
[1] = biological target: T1, Toll-like receptor 9 (Mus musculus) (UniProt Q9EQU3); assay: Antagonist activity at mouse TLR9 expressed in HEK293 cells assessed as inhibition of 5'-CTATCTGACGTTCTCTGT-3'-induced NF-kappaB activation by SEAP reporter gene assay; format: functional, cell-based
T1 sequence (whole entry): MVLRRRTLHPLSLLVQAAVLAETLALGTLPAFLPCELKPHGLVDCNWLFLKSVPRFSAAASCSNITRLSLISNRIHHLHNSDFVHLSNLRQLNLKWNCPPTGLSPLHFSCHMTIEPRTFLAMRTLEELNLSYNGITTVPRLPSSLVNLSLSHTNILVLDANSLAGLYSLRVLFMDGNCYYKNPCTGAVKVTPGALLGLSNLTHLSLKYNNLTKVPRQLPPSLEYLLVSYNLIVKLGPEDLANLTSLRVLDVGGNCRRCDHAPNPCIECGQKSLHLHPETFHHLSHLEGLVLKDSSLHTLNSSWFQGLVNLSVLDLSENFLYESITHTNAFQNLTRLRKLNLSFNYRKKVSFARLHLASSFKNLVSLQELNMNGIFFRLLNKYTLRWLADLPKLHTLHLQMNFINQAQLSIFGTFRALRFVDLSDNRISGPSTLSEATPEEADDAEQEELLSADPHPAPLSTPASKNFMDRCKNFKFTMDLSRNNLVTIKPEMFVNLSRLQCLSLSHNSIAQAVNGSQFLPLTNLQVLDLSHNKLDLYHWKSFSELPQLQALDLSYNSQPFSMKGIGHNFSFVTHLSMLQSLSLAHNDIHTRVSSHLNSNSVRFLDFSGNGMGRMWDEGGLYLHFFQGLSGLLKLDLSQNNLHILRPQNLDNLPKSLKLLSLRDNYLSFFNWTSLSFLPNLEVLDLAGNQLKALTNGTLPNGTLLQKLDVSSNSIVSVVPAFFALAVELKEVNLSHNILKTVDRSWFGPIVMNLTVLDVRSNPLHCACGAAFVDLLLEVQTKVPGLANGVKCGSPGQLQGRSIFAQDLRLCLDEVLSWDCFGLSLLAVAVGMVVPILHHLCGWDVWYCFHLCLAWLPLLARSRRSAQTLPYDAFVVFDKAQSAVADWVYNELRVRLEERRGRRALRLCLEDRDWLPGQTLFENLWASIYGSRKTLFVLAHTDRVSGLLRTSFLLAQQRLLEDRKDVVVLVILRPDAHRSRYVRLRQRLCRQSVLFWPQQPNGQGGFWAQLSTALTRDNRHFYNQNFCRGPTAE
In short: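 Mouse TLR9-HEK293 cells were transfected with a SEAP reporter for 6 h. They were then stimulated for 18 h with agonist (0.25 or 0.5 µg/mL) plus increasing antagonist concentrations or set agonist:antagonist ratios. Quanti-Blue read-out, reported as % NF-κB activity with agonist alone as 100%.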

[2] = biological target: T1, Toll-like receptor 9 (Mus musculus); assay: Antagonist activity at TLR9 in mouse J774 cells assessed as inhibition of LPS-induced NF-kappaB activation treated 1 hr before LPS induction; format: functional, cell-based
In short: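 J774 cells at 5×10^6 cells/well were preincubated with antagonist for 1 h. Agonist was then added: TLR9 agonist 1 µg/mL, an RNA-based TLR7/8 agonist, or LPS 100 ng/mL. Antagonist was used at 5–40 µg/mL or at the indicated agonist ratios. Nuclear extracts were taken 1 h after agonist and analysed by EMSA.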

[3] = biological target: T1, Toll-like receptor 9 (Mus musculus); assay: Antagonist activity at TLR9 in mouse J774 cells assessed as inhibition of 5'-TCTGACRTTCT-X-TCTTRCAGTCT-3'-induced NF-kappaB activation pretreated for 30 mins; format: functional, cell-based
In short: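 J774 cells received antagonist at 5, 10 or 20 µg/mL either 30 min before, together with, or 30 min after TLR9 agonist (1 µg/mL). Nuclear extracts were prepared 1 h after agonist addition and NF-κB was assessed by EMSA.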

Mus musculus [4] = assay: Inhibition of 5'-TCTGACRTTCT-X-TCTTRCAGTCT-3'-induced IL10 production in C57BL/6 mouse treated 72 hrs before induction at 10 mg/kg, sc; format: functional; settings: C57BL/6, sc, route subcutaneous
In short: (§1)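 Female C57BL/6 mice (n=3) received antagonist 10 mg/kg sc in the right flank. After 72 h, TLR9 agonist 0.25 mg/kg sc was given in the left flank. Serum was taken 2 h after agonist and cytokines/chemokines were measured by Luminex multiplex assay. Representative of at least three experiments.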

Mus musculus [5] = assay: Inhibition of 5'-TCTGACRTTCT-X-TCTTRCAGTCT-3'-induced MCP1 production in C57BL/6 mouse treated 72 hrs before induction at 10 mg/kg, sc; format: functional; settings: C57BL/6, sc, route subcutaneous; in short: as §1
Mus musculus [6] = assay: Inhibition of 5'-TCTGACRTTCT-X-TCTTRCAGTCT-3'-induced KC production in C57BL/6 mouse treated 72 hrs before induction at 10 mg/kg, sc; format: functional; settings: C57BL/6, sc, route subcutaneous; in short: as §1
Mus musculus [7] = assay: Inhibition of 5'-UGCUGUUCUG-X-GUCUUGUCGU-5'-induced IP10 production in C57BL/6 mouse treated 72 hrs before induction at 10 mg/kg, sc; format: functional; settings: C57BL/6, sc, route subcutaneous
In short: (§2)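 Female C57BL/6 mice, 6-8 weeks, n = 3, given antagonist 10 mg/kg sc in the right flank. After 72 h, agonist given sc in the left flank: TLR7/8 RNA agonist at 50 mg/kg or TLR9 agonist at 0.25 mg/kg. Serum collected 2 h after agonist by retro-orbital bleeding; cytokines/chemokines by mouse 20-plex Luminex bead assay.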

Mus musculus [8] = assay: Inhibition of 5'-UGCUGUUCUG-X-GUCUUGUCGU-5'-induced IL6 production in C57BL/6 mouse treated 72 hrs before induction at 10 mg/kg, sc; format: functional; settings: C57BL/6, sc, route subcutaneous; in short: as §2
Mus musculus [9] = assay: Inhibition of 5'-UGCUGUUCUG-X-GUCUUGUCGU-5'-induced KC production in C57BL/6 mouse treated 72 hrs before induction at 10 mg/kg, sc; format: functional; settings: C57BL/6, sc, route subcutaneous; in short: as §2
Mus musculus [10] = assay: Inhibition of 5'-UGCUGUUCUG-X-GUCUUGUCGU-5'-induced MIG production in C57BL/6 mouse treated 72 hrs before induction at 10 mg/kg, sc; format: functional; settings: C57BL/6, sc, route subcutaneous; in short: as §2
Mus musculus [11] = assay: Inhibition of 5'-TCTGACRTTCT-X-TCTTRCAGTCT-3'-induced IL12 production in C57BL/6 mouse treated 72 hrs before induction at 10 mg/kg, sc; format: functional; settings: C57BL/6, sc, route subcutaneous; in short: as §1
[12] = biological target: T1, Toll-like receptor 9 (Mus musculus); assay: Antagonist activity at TLR9 in mouse J774 cells assessed as inhibition of 5'-TCTGACRTTCT-X-TCTTRCAGTCT-3'-induced NF-kappaB activation pretreated for 1 hr in presence of increasing levels of 5'-TCTGACRTTCT-X-TCTTRCAGTCT-3'; format: functional, cell-based
In short: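 Reversibility test: J774 cells were stimulated with varying doses of TLR9 agonist, with or without a fixed 10 µg/mL antagonist, for 1 h. Nuclear extracts were analysed for NF-κB by EMSA.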

[13] = biological target: T1, Toll-like receptor 9 (Mus musculus); assay: Antagonist activity at mouse TLR9 expressed in HEK293 cells assessed as inhibition of 5'-TCTGACRTTCT-X-TCTTRCAGTCT-3'-induced NF-kappaB activation pretreated for 1 hr in presence of increasing levels of 5'-TCTGACRTTCT-X-TCTTRCAGTCT-3'; format: functional, cell-based
In short: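 In mouse TLR9-HEK293 cells with SEAP reporter, a fixed 10 µg/mL antagonist was combined with increasing TLR9 agonist concentrations for 18 h. Quanti-Blue SEAP read-out of NF-κB activity.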

CO[C@@H]1[C@H](OP(=O)(S)OC[C@H]2O[C@@H](n3ccc(N)nc3=O)C[C@@H]2OP(=O)(S)OC[C@H]2O[C@@H](n3ccc4c(=O)[nH]c(N)nc43)C[C@@H]2OP(=O)(S)OC[C@H]2O[C@@H](n3cc(C)c(=O)[nH]c3=O)C[C@@H]2OP(=O)(S)OC[C@H]2O[C@@H](n3cc(C)c(=O)[nH]c3=O)C[C@@H]2OP(=O)(S)OC[C@H]2O[C@@H](n3ccc(N)nc3=O)C[C@@H]2OP(=O)(S)OC[C@H]2O[C@@H](n3cc(C)c(=O)[nH]c3=O)C[C@@H]2OP(=O)(S)OC[C@H]2O[C@@H](n3ccc(N)nc3=O)C[C@@H]2OP(=O)(S)OC[C@H]2O[C@@H](n3cc(C)c(=O)[nH]c3=O)C[C@@H]2OP(=O)(S)OC[C@H]2O[C@@H](n3cnc4c(=O)[nH]c(N)nc43)C[C@@H]2OP(=O)(S)OC[C@H]2O[C@@H](n3cc(C)c(=O)[nH]c3=O)C[C@@H]2O)[C@@H](COP(=O)(S)O[C@H]2[C@@H](OC)[C@H](n3cnc4c(=O)[nH]c(N)nc43)O[C@@H]2COP(=O)(S)O[C@H]2C[C@H](n3cc(C)c(=O)[nH]c3=O)O[C@@H]2COP(=O)(S)O[C@H]2C[C@H](n3ccc(N)nc3=O)O[C@@H]2COP(=O)(S)O[C@H]2C[C@H](n3cc(C)c(=O)[nH]c3=O)O[C@@H]2COP(=O)(S)O[C@H]2C[C@H](n3cnc4c(N)ncnc43)O[C@@H]2COP(=O)(S)O[C@H]2C[C@H](n3cc(C)c(=O)[nH]c3=O)O[C@@H]2COP(=O)(S)O[C@@H]2C[C@@H](n3ccc(N)nc3=O)O[C@H]2CO)O[C@H]1n1cnc2c(N)ncnc21 (stereo partly drawn)
Activity [1]: Active | Activity [2]: inactive | Activity [3]: Active | inhibition in vivo at 10 mg/kg (Mus musculus [4]): ≥ 50% | inhibition in vivo at 10 mg/kg (Mus musculus [5]): ≥ 50% | inhibition in vivo at 10 mg/kg (Mus musculus [6]): ≥ 50% | inhibition in vivo at 10 mg/kg (Mus musculus [7]): ≥ 50% | inhibition in vivo at 10 mg/kg (Mus musculus [8]): ≥ 50% | inhibition in vivo at 10 mg/kg (Mus musculus [9]): ≥ 50% | inhibition in vivo at 10 mg/kg (Mus musculus [10]): ≥ 50% | inhibition in vivo at 10 mg/kg (Mus musculus [11]): ≥ 50% | Activity [12]: inactive | Activity [13]: inactive
